From PubChem BioAssay AID504353 (Broad Institute, 2011)
Calls of active or inactive are those of the source.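 Rule for the calls: active = fitted curve climbs past 10% caspase activation, relative to the positive control, at or below the top valid tested dose; inactive = the rest, including activity in the opposite direction.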

How the values were obtained:
[1] = tested on: wild-type MEF caspase-3/7 activation, CaspaseGlo luminescence, 3 h; test: apoptosis induction in unprimed parental MEFs – cell-based, wild-type MEF, luminescence, dry powder, set 4, counter-screen for A1 inhibitor project, dose response (AID 504353)
Procedure, shortened: (§1)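 Test system: Wild-type MEFs, not A1-dependent | Amount: 2500 cells per well | Medium: RPMI-1640, 10% FBS | Incubation: 3 h compound exposure, 37 °C | Measure: Caspase activation level from luminescent signal | Dosing: Pin-transferred compound | Measured by: CaspaseGlo luminescence after 1 h reagent incubation, room temperature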

[2] = as above; settings: wild-type MEF caspase-3/7 activation, CaspaseGlo luminescence, 3 h; at 35 µM (top of the series)
Procedure, shortened: as §1

SMILES | AC10 [1] [µM] | caspase activation [2]
Cn1c(=O)c([N+](=O)[O-])c(-n2cnc3ccccc32)c2ccccc21 | 26.1 | –
CCn1c(=O)c([N+](=O)[O-])c(Sc2ccc(C)cc2)c2ccccc21 | – | 0.55% (inactive)
Cn1c(=O)c([N+](=O)[O-])c(Cl)c2ccccc21 | 2.9 | –
C/C(=N\Nc1nc(N2CCCCC2)nc(N2CCCCC2)n1)c1ccc(F)cc1 | – | 0.729% (inactive)
COCCn1c(=O)c(Sc2ccc(C)cc2)c(Sc2ccc(C)cc2)c2ccccc21 | – | 0.618% (inactive)
COc1ccc(CCNc2nc(N3CCOCC3)nc(N3CCOCC3)n2)cc1OC | – | 0.427% (inactive)
Cc1ccc(Sc2c(Sc3ccc(C)cc3)c3ccccc3n(C)c2=O)cc1 | – | -0.533% (inactive)
O=C(COc1ccc(Cl)cc1Cl)NNc1nc(N2CCOCC2)nc(N2CCOCC2)n1 | – | 2.07% (inactive)
O=c1c([N+](=O)[O-])c(Cl)c2ccccc2n1Cc1ccccc1 | 3.93 | –
O=c1[nH]c2ccccc2c(Cl)c1[N+](=O)[O-] | – | -2.56% (inactive)
Cc1ccc(Sc2c([N+](=O)[O-])c(=O)n(Cc3ccccc3)c3ccccc23)cc1 | 21.7 | –
COCCn1c(=O)c([N+](=O)[O-])c(Sc2ccc(C)cc2)c2ccccc21 | 22 | –
